Measurements published in article PMC11439047 (Nature Communications, 2024).
Positions count from the first letter of the chain named.

Columns and labels:
[1] = molecular target: T1, P2X1 receptor R139A (Homo sapiens, UniProt P51575, R139A); assay: Calcium ion influx assay; format: cell-based
T1 sequence (P51575 1-399 R139A): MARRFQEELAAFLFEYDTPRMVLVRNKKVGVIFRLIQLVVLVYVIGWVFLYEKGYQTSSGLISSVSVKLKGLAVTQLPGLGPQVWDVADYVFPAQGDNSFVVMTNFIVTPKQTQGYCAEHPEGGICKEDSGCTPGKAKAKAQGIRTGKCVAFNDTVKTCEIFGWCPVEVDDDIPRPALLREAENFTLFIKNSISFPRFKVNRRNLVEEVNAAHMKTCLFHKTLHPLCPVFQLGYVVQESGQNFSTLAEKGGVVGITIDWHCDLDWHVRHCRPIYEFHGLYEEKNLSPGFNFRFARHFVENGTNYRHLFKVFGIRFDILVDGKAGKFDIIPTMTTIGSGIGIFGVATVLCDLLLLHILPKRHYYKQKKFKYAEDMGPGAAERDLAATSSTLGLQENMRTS

[2] = molecular target: T2, P2X1 receptor E122A (Homo sapiens, UniProt P51575, E122A); assay: Calcium ion influx assay; format: cell-based
T2 sequence (P51575 1-399 E122A): T1 sequence (P51575 1-399 R139A) with E122A, A139R
Summary of the method: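 Tetracycline-induced (150 ng/mL, 2 days) stable HEK293 Flp-In T-REx cells at 15,000 cells/well, loaded with Fluo-8 for 1 h at 37 °C in probenecid-containing HEPES buffer, pH 7.4. Then 30 min buffer incubation, 20 s baseline, agonist addition and 2 min reading (ex 485/em 525 nm). Max-minus-min fluorescence normalised to 10 µM ionomycin, rescaled 0–100. Constrained four-parameter fit; EC50 per experiment; four independent experiments, triplicate.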

[3] = molecular target: T3, P2X1 receptor K140A (Homo sapiens, UniProt P51575, K140A); assay: Saturation radioligand binding with [3H]-α,β-methylene ATP
T3 sequence (P51575 1-399 K140A): T1 sequence (P51575 1-399 R139A) with A139R, K140A
Summary of the method: (§1)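 Whole HEK293 Flp-In T-REx cells stably expressing receptor, tetracycline-induced (150 ng/ml, 2 days), 15,000 cells/well, washed in HEPES binding buffer pH 7.4 with Ca2+/Mg2+. Increasing [3H]-α,β-methylene ATP added, 3 h room temperature with gentle agitation; non-specific binding with 10 μM ATP. Ice-cold 0.9% NaCl washes, scintillation counting (CCPM). Specific binding fitted one-site; values above 300 nM termed not defined.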

[4] = molecular target: T4, P2X1 receptor D170A (Homo sapiens, UniProt P51575, D170A); assay: Saturation radioligand binding with [3H]-α,β-methylene ATP
T4 sequence (P51575 1-399 D170A): T1 sequence (P51575 1-399 R139A) with A139R, D170A

[5] = molecular target: T5, P2X1 receptor K136W (Homo sapiens, UniProt P51575, K136W); assay: Saturation radioligand binding with [3H]-α,β-methylene ATP
T5 sequence (P51575 1-399 K136W): T1 sequence (P51575 1-399 R139A) with K136W, A139R
Summary of the method: as §1

Q: What does the source list for `Nc1ncnc2c1ncn2[C@@H]1O[C@H](COP(=O)(O)CP(=O)(O)OP(=O)(O)O)[C@@H](O)[C@H]1O` [α,β-methylene ATP]?
A: fold decrease in potency compared to WT-P2X1 [1]: 3.5 fold; desensitisation rate compared to WT-P2X1 ([1]; maximal α,β-methylene ATP): significantly slowed the desensitisation rate; fold decrease in potency compared to WT-P2X1 [2]: 18.5 fold; binding affinity compared to WT-P2X1 [3]: comparable to that of WT-P2X1; binding affinity compared to WT-P2X1 [4]: beyond the threshold that could be accurately measured; binding affinity compared to WT-P2X1 [5]: similar
